From ChEMBL document CHEMBL1156920, “Structural analogues of schweinfurthin F: probing the steric, electronic, and hydrophobic properties of the D-ring substructure” (Bioorg Med Chem, 2010)

Experiments:
MDA-MB-231 = assay: Growth inhibition of human MDA-MB-231 cells; format: functional; conditions: for TGI: read-out: pTGI (converted)
NCI-H522 = assay: Growth inhibition of human NCI-H522 cells; format: functional; conditions: for TGI: read-out: pTGI (converted)
A549 [1] = assay: Cytotoxicity against human A549 cells after 44 hrs by MTT assay; format: functional, cell-based; conditions: A549, 44 h
How it was run: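 SF-295 cells cultured in RPMI 1640 and A549 cells in F-12, each with 10% FBS, penicillin–streptomycin, amphotericin B and L-glutamine, at 37 °C in 5% CO2. Cells were grown to 60% confluency, then treated for 44 h. Medium was replaced with medium containing 0.06 mg/mL MTT (phenol red-free RPMI for SF-295) for 4 h. Acid/Triton/isopropanol stop solution was added, plates incubated overnight at 37 °C, OD read at 540 and 650 nm, and EC50 calculated.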

[2] = Growth inhibition of human Hs 578T cells; format: functional
NCI-H23 = assay: Growth inhibition of human NCI-H23 cells; format: functional; conditions: for TGI: read-out: pTGI (converted)
Malme-3M = assay: Growth inhibition of human MALME-3M cells; format: functional; conditions: for TGI: read-out: pTGI (converted)
SN12C = assay: Growth inhibition of human SN12C cells; format: functional; conditions: for TGI: read-out: pTGI (converted)
COLO 205 = assay: Growth inhibition of human COLO205 cells; format: functional; conditions: for TGI: read-out: pTGI (converted)
SK-MEL-5 = assay: Growth inhibition of human SK-MEL-5 cells; format: functional; conditions: for TGI: read-out: pTGI (converted)
EKVX = assay: Growth inhibition of human EKVX cells; format: functional; conditions: for TGI: read-out: pTGI (converted)
SW-620 = assay: Growth inhibition of human SW620 cells; format: functional
SF-295 = assay: Growth inhibition of human SF295 cells; format: functional; conditions: for TGI: read-out: pTGI (converted)
NCI/ADR-RES = assay: Growth inhibition of human NCI/ADR-RES cells; format: functional; conditions: for CC50: read-out: pLC50 (the source's name) (converted); for TGI: read-out: pTGI (converted)
A549 [3] = assay: Selectivity index, ratio of EC50 for human A549 cells to EC50 for SF295 cells; format: functional
How it was run: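 SF-295 cells were kept in RPMI 1640 and A549 in F-12, each with 10% FBS, pen-strep, amphotericin B and L-glutamine, at 37 °C and 5% CO2. Cells at 60% confluency were dosed for 44 h, then given 0.06 mg/mL MTT for 4 h (SF-295 in phenol-red-free RPMI). Acid/Triton/isopropanol stop was added overnight at 37 °C, and OD read at 540/650 nm. EC50 ratio is A549 over SF-295.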

LOX IMVI = assay: Growth inhibition of human LOXIMVI cells; format: functional; conditions: for TGI: read-out: pTGI (converted)
SNB-19 = assay: Growth inhibition of human SNB19 cells; format: functional
T47D = assay: Growth inhibition of human T47D cells; format: functional; conditions: for CC50: read-out: pLC50 (the source's name) (converted)
MOLT-4 = assay: Growth inhibition of human MOLT4 cells; format: functional; conditions: for TGI: read-out: pTGI (converted)
A549 [4] = assay: Growth inhibition of human A549 cells; format: functional; conditions: for TGI: read-out: pTGI (converted)
SNB-75 = assay: Growth inhibition of human SNB75 cells; format: functional; conditions: for TGI: read-out: pTGI (converted)
SK-MEL-28 = assay: Growth inhibition of human SK-MEL-28 cells; format: functional
OVCAR-8 = assay: Growth inhibition of human OVCAR8 cells; format: functional
[5] = read-out: pLC50 (the source's name) (converted)

Compound `COc1cc(/C=C/c2cc(O)c(CCC(C)C)c(O)c2)cc2c1O[C@]1(C)CC[C@@H](O)C(C)(C)[C@H]1C2` has a GI50 (MDA-MB-231) of 1.74 µM, an LC50 (MDA-MB-231) of 39.8 µM and a TGI (MDA-MB-231) of 11 µM. For the same compound, the GI50 (NCI-H522) was 1.32 µM, the LC50 (50% lethal concentration) (NCI-H522) was > 100 µM and the TGI (NCI-H522) was 24 µM. For the same compound, the EC50 (A549 [1]) was 4.2 µM, the GI50 [2] was 0.0309 µM and the CC50 [2, 5] was > 100 µM. For the same compound, the TGI ([2]; read-out: pTGI (converted)) was 0.166 µM, the GI50 (NCI-H23) was 1.29 µM and the LC50 (NCI-H23) was 81.3 µM. The TGI (NCI-H23) was 19.5 µM, the GI50 (Malme-3M) was 1.41 µM and the LC50 (Malme-3M) was 63.1 µM. The TGI (Malme-3M) was 12.3 µM, the GI50 (SN12C) was 0.741 µM and the LC50 (SN12C) was > 100 µM. The TGI (SN12C) was 36.3 µM, the GI50 (COLO 205) was 0.891 µM and the LC50 (COLO 205) was > 100 µM. For the same compound, the TGI (COLO 205) was 12.3 µM, the GI50 (SK-MEL-5) was 0.0832 µM and the LC50 (SK-MEL-5) was 4.47 µM. For the same compound, the TGI (SK-MEL-5) was 1.51 µM, the GI50 (EKVX) was 0.447 µM and the LC50 (EKVX) was > 100 µM. For the same compound, the TGI (EKVX) was 17.4 µM, the GI50 (SW-620) was 0.214 µM and the CC50 (SW-620; [5]) was 14.8 µM. For the same compound, the TGI (SW-620; read-out: pTGI (converted)) was 2.34 µM, the GI50 (SF-295) was 0.0331 µM and the LC50 (SF-295) was 66.1 µM. The TGI (SF-295) was 1.35 µM, the GI50 (NCI/ADR-RES) was 2.34 µM and the CC50 (NCI/ADR-RES) was > 100 µM. The TGI (NCI/ADR-RES) was 47.9 µM, the “Ratio EC50” value (A549 [3]) was 10 and the GI50 (LOX IMVI) was 0.0708 µM. The LC50 (LOX IMVI) was 5.89 µM, the TGI (LOX IMVI) was 1.78 µM and the GI50 (SNB-19) was 0.372 µM. The GI50 (T47D) was 2.04 µM, the CC50 (T47D) was > 100 µM and the GI50 (MOLT-4) was 0.0457 µM. For the same compound, the LC50 (MOLT-4) was > 100 µM, the TGI (MOLT-4) was 18.6 µM and the GI50 (A549 [4]) was 0.166 µM. The LC50 (50% lethal concentration) (A549 [4]) was > 100 µM, the TGI (A549 [4]) was 17.4 µM and the GI50 (SNB-75) was 0.0603 µM. The LC50 (SNB-75) was 39.8 µM, the TGI (SNB-75) was 11.2 µM and the GI50 (SK-MEL-28) was 0.123 µM. For the same compound, the CC50 (SK-MEL-28; [5]) was 37.2 µM and the TGI (SK-MEL-28; read-out: pTGI (converted)) was 11.2 µM.
With `COc1cc(CCc2cc(O)c(C/C=C(\C)CC/C=C(\C)CO)c(O)c2)cc2c1O[C@]1(C)CC[C@@H](O)C(C)(C)[C@H]1C2` the GI50 (MDA-MB-231) was 8.13 µM, the LC50 (MDA-MB-231) was > 100 µM and the TGI (MDA-MB-231) was 38 µM. For the same compound, the GI50 (OVCAR-8) was 8.32 µM, the CC50 (OVCAR-8; [5]) was > 100 µM and the TGI (OVCAR-8; read-out: pTGI (converted)) was 64.6 µM. The GI50 (NCI-H522) was 5.25 µM, the LC50 (50% lethal concentration) (NCI-H522) was > 100 µM and the TGI (NCI-H522) was 29.5 µM. The EC50 (A549 [1]) was > 10 µM, the GI50 (NCI-H23) was 6.92 µM and the LC50 (NCI-H23) was 85.1 µM. For the same compound, the TGI (NCI-H23) was 25.7 µM, the GI50 (Malme-3M) was 6.31 µM and the LC50 (Malme-3M) was > 100 µM. For the same compound, the TGI (Malme-3M) was 38 µM, the GI50 (SN12C) was 7.59 µM and the LC50 (SN12C) was > 100 µM. It also gave a TGI (SN12C) of 52.5 µM, a GI50 (COLO 205) of 10.7 µM and an LC50 (COLO 205) of 67.6 µM. For the same compound, the TGI (COLO 205) was 26.9 µM, the GI50 (SK-MEL-5) was 3.39 µM and the LC50 (SK-MEL-5) was 33.1 µM. The TGI (SK-MEL-5) was 11 µM, the GI50 (EKVX) was 5.75 µM and the LC50 (EKVX) was > 100 µM. For the same compound, the TGI (EKVX) was 33.1 µM, the GI50 (SF-295) was 2.51 µM and the LC50 (SF-295) was 45.7 µM. The TGI (SF-295) was 10 µM, the GI50 (NCI/ADR-RES) was 17.4 µM and the CC50 (NCI/ADR-RES) was > 100 µM. It also gave a TGI (NCI/ADR-RES) of 61.7 µM, a GI50 (LOX IMVI) of 4.47 µM and an LC50 (LOX IMVI) of 46.8 µM. The TGI (LOX IMVI) was 16.6 µM, the GI50 (SNB-19) was 4.17 µM and the LC50 (SNB-19) was 49 µM. The TGI (SNB-19; read-out: pTGI (converted)) was 18.2 µM, the GI50 (T47D) was 5.89 µM and the CC50 (T47D) was > 100 µM. It also gave a TGI (T47D; read-out: pTGI (converted)) of 35.5 µM, a GI50 (MOLT-4) of 1.7 µM and an LC50 (MOLT-4) of 97.7 µM. The TGI (MOLT-4) was 7.59 µM, the GI50 (A549 [4]) was 4.9 µM and the LC50 (50% lethal concentration) (A549 [4]) was > 100 µM. The TGI (A549 [4]) was 95.5 µM, the GI50 (SNB-75) was 1.7 µM and the LC50 (SNB-75) was > 100 µM. The TGI (SNB-75) was 10.7 µM.
